Reference: ChEMBL document CHEMBL6087445, “Discovery of Non-Covalent Inhibitors for SARS-CoV-2 PLpro: Integrating Virtual Screening, Synthesis, and Experimental Validation” (ACS Med Chem Lett, 2024)

Key:
[1] = Microsomal stability in human liver microsomes assessed as parent compound remaining measured after 30 mins by LC-MS/MS analysis; type: ADME, Microsome; settings: read-out: Stability
[2] = Microsomal stability in mouse liver microsomes assessed as parent compound remaining measured after 30 mins by LC-MS/MS analysis; type: ADME, Microsome; settings: read-out: Stability
[3] = Microsomal stability in rat liver microsomes assessed as parent compound remaining measured after 30 mins by LC-MS/MS analysis; type: ADME, Microsome; settings: read-out: Stability
[4] = test system: Severe acute respiratory syndrome coronavirus 2; assay: Binding affinity to recombinant SARS-CoV-2 PLpro extracted from Escherichia coli BL21 (DE3) cells assessed as change in melting temperature at 1000 uM by DSF analysis
[5] = test system: Severe acute respiratory syndrome coronavirus 2; assay: Inhibition of recombinant SARS-CoV-2 PLpro extracted from Escherichia coli BL21 (DE3) cells in presence of CHAPS detergent by microplate reader analysis
How it was run: (§1)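 SARS-CoV-2 PLpro enzymatic inhibition run with and without 1 mM CHAPS detergent; GRL0617 served as positive control.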

[6] = test system: Severe acute respiratory syndrome coronavirus 2; assay: Inhibition of recombinant SARS-CoV-2 PLpro extracted from Escherichia coli BL21 (DE3) cells in absence of CHAPS detergent by microplate reader analysis; how it was run: as §1
[7] = Selectivity ratio of CC50 for cytotoxicity against human HepG2 cells to CC50 for African green monkey Vero cells; type: toxicity, cell-based; settings: HepG2 cells and Vero cells
[8] = test system: Severe acute respiratory syndrome coronavirus 2; assay: Inhibition of recombinant SARS-CoV-2 PLpro extracted from Escherichia coli BL21 (DE3) cells in presence of 0.01% triton by microplate reader analysis
[9] = test system: Severe acute respiratory syndrome coronavirus 2; assay: Inhibition of recombinant SARS-CoV-2 PLpro extracted from Escherichia coli BL21 (DE3) cells in absence of 0.01% triton by microplate reader analysis

Structure (SMILES) | remaining at 0.5 h [1] [%] | remaining at 0.5 h [2] [%] | remaining at 0.5 h [3] [%] | ΔTm [4] [°C] | inhibition [5] | inhibition [6] | selectivity ratio [7] | inhibition [8] | inhibition [9]
CN1CCC(Nc2ccnc3ccc(-c4ccc(C(=O)NCCO)nc4)nc23)CC1 | 95.5 | 97.3 | 94.2 | > 1 |  |  |  |  | 
COc1ccc(-c2ccc3nccc(N[C@@H]4CCNC4)c3n2)cn1 | 54.6 |  |  | > 1 | Active; Compound Is Not An Aggregator | Active; Compound Is Not An Aggregator | 2 |  | 
CS(=O)(=O)c1cccc(-c2ccc3nccc(N4CCNCC4)c3n2)c1 | 55.1 |  |  | > 1 |  |  |  |  | 
CNC(=O)c1ccc(-c2ccc3nccc(NC4CCNCC4)c3n2)cn1 | 94.4 | 93.4 | 97.4 | > 1 |  |  |  |  | 
Cn1ccc(-c2ccc3nccc(N[C@@H]4CCNC4)c3n2)cc1=O | 98 | > 99 | 94.3 | > 1 |  |  | 2 | Active; Compound Is Not An Aggregator | Active; Compound Is Not An Aggregator
